Assay [1] deals with MRC5. The assay can be described thus: Cytotoxic activity of compound against uninfected MRC5 cells. The format is functional. Conditions: Homo sapiens. Summed up: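 Uninfected MRC5 monolayers given the same six compound concentrations in triplicate and incubated 5 days. Minimum cytotoxic dose estimated by microscopic examination.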
The test system of assay [2] is IM-9. The assay can be described thus: Cytotoxic activity of compound against growing cultures of human leukemicB-cell line IM-9 at 100 uM. The format is functional.
Assay [3] is filed under the species Homo sapiens. Kind of assay: Cytotoxic activity of compound against uninfected 2.2.15 cells. The format is functional. The settings on record: HepG2 2.2.15. Summed up:
(§1)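 Growing cultures of 2.2.15 cells, used for both antiviral effect and cytotoxicity. IC50 and CC50 each come from five compound concentrations encompassing the value. Data are means of four replicate samples.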

Assay [4] is filed under the species Homo sapiens. The assay can be described thus: Inhibitory activity of compound against hepatitis B virus (HBV) in growing cultures of 2.2.15 cells. The format is functional, cell-based. The settings on record: HepG2 2.2.15. In outline: as §1
In assay [5] the test system is MRC5. Kind of assay: Inhibitory activity of compound against human cytomegalovirus (HCMV) strain AD169 in monolayers of MRC5 cells. The format is functional, cell-based. In outline: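 MRC5 human embryonic lung monolayers infected with HCMV AD169 at ca. 0.01 infectious particles/cell. Compound added at six concentrations, each in triplicate, then incubated 5 days. IC50 estimated from well HCMV DNA measured by blotting and quantitative specific DNA hybridization. Reported value is the mean of at least two determinations done at different times.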

In assay [6] the test system is CCRF-CEM. The assay can be described thus: Cytotoxic activity of compound against growing cultures of human leukemic T-cell lines CEM 100 uM. The format is functional.
In assay [7] the test system is MOLT-4. Kind of assay: Cytotoxic activity of compound against growing cultures of human leukemic T-cell lines Molt-4 100 uM. The format is functional.
Assay [8] has as its system MOLT-4. Kind of assay: Cytotoxic activity of compound against growing cultures of human leukemic T-cell lines Molt-4 at 100 uM. The format is functional.
Assay [9] deals with CCRF-CEM. Kind of assay: Cytotoxic activity of compound against growing cultures of human leukemic T-cell lines CEM at 100 uM. The format is functional.
The subject of assay [10] is MOLT-4. The assay can be described thus: Cytotoxic activity of compound against growing cultures of human leukemic T-cell lines Molt-4. The format is functional. In outline:
(§2)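 Growing cultures of the human leukemic line (T-cell CEM or Molt 4; B-cell IM-9). CC50 taken from five compound concentrations spanning the CC50. Data are means of three replicate samples.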

Assay [11] relates to CCRF-CEM. Kind of assay: Cytotoxic activity of compound against growing cultures of human leukemic T-cell lines CEM. The format is functional. In outline: as §2
Assay [12] has as its system IM-9. Kind of assay: Cytotoxic activity of compound against growing cultures of human leukemicB-cell line IM-9. The format is functional. Summed up: as §2

From ChEMBL document CHEMBL1129667, “Synthesis and antiviral activity of 2'-deoxy-4'-thio purine nucleosides” (J Med Chem, 1996) come the findings set out here.

For `Nc1nc(Cl)c2ncn(C3CC(O)C(CO)S3)c2n1` (stereo unspecified), the CC50 in assay [1] is 2 µM; in [2] it was 42 µM; in assay [3], > 0.2 µM; in [6] it was 10 µM; in [7] it was 3.8 µM. Further, the values for the IC50 in [4] and in [5] were 0.001 µM and 0.1 µM, respectively.
For the compound `CCCNc1nc(N)nc2c1ncn2C1CC(O)C(CO)S1` (stereo unspecified), the CC50 in [1] is > 50 µM; in assay [3], > 0.2 µM. Further, the Control in assay [2] worked out at 92%; in assay [8] it was 52%; in assay [9], 68%. Further, the concentration for half-maximal inhibition (IC50) stood at 0.061 µM in assay [4] and 2 µM in assay [5].
As to `C=CCNc1nc(N)nc2c1ncn2C1CC(O)C(CO)S1` (stereo unspecified), the CC50 is > 200 µM in assay [1], > 0.2 µM in assay [3], 40 µM in [10] and 60 µM in assay [11]. This compound displayed a Control in assay [2] of 67%. The IC50 in assay [4] is 0.058 µM; in assay [5] it was 1.5 µM.
Take `CSc1nc(N)nc2c1ncn2C1CC(O)C(CO)S1` (stereo unspecified): the figures for the CC50 in assay [1] and in assay [3] were > 20 µM and > 200 µM, respectively. Moreover, the Control in [2] was 88%; in [8] it was 73%; in assay [9], 78%. In addition, the IC50 was determined as 0.45 µM in [4] and 2 µM in [5].
As to `Nc1nc(N2CCCCC2)c2ncn(C3CC(O)C(CO)S3)c2n1` (stereo unspecified), the CC50 in assay [1] and in assay [3] was > 200 µM throughout. Moreover, the results for the Control in assay [2], in [8] and in [9] were 88%, 77% and 80%, respectively. For the same compound, the values for the IC50 in [4] and in assay [5] were 4 µM and 6 µM, respectively.
For `COc1nc(N)nc2c1ncn2C1CC(O)C(CO)S1` (stereo unspecified), the CC50 was > 5 µM in assay [1]; 14 µM in assay [3]; 2 µM in assay [10]; 8 µM in assay [11]; 5 µM in assay [12]. In addition, the IC50 is 0.0025 µM in assay [4] and 0.062 µM in [5].
For `Nc1nc(O)c2ncn(C3CC(O)C(CO)S3)c2n1` (stereo unspecified), the CC50 in [1] turned out to be 2 µM; in [3], 13 µM; in assay [10], 14 µM; in assay [11], 9 µM; in assay [12], 4 µM. The IC50 in assay [4] was 0.002 µM; in [5] it was 0.06 µM.
Regarding `Nc1nc(N2CCCC2)c2ncn(C3CC(O)C(CO)S3)c2n1` (stereo unspecified), the CC50 in assay [1] and in [3] was > 200 µM in each case. The figures for the Control in assay [2], in assay [8] and in [9] were 99%, 112% and 71%, respectively. Besides, the IC50 in assay [4] was found to be 0.85 µM; in assay [5], 10 µM.
Turning to `Nc1nc(OCC2CC2)c2ncn(C3CC(O)C(CO)S3)c2n1` (stereo unspecified), the CC50 in assay [1] was > 20 µM; in assay [3], > 0.2 µM; in assay [10], 13 µM; in assay [11] it was 41 µM; in assay [12], 61 µM. Moreover, the IC50 in assay [4] is 0.035 µM; in [5] it was 0.6 µM.
For `CCN(C)c1nc(N)nc2c1ncn2C1CC(O)C(CO)S1` (stereo unspecified), the CC50 in assay [1] was > 20 µM; in assay [3], > 200 µM. Moreover, the Control in [2] was 85%; in [8] it was 77%; in assay [9] it was 69%. In addition, the IC50 in [4] was 0.19 µM; in [5], 2 µM.
In the case of `CC(C)Nc1nc(N)nc2c1ncn2C1CC(O)C(CO)S1` (stereo unspecified), the CC50 in assay [1] is > 100 µM; in [3] it was > 200 µM. The Control is listed as 90% in assay [2], 77% in assay [8] and 80% in assay [9]. Moreover, the concentration for half-maximal inhibition (IC50) in [4] was 0.3 µM; in assay [5], 4 µM.
Take `Nc1nc(NC2CC2)c2ncn(C3CC(O)C(CO)S3)c2n1` (stereo unspecified): the CC50 came out at 15 µM in assay [1] and 77 µM in [3]. The Control in assay [2] is listed as 78%; in assay [8], 11%; in [9], 68%. For the same compound, the IC50 in [4] is 0.0072 µM; in assay [5], 0.2 µM.
On to `CN(c1nc(N)nc2c1ncn2C1CC(O)C(CO)S1)C1CC1` (stereo unspecified), for which the results for the CC50 in assay [1], in assay [3] and in [10] were > 20 µM, 101 µM and 100 µM, respectively. Also, the Control in assay [2] is reported as 72%; in assay [9], 58%. Also, the figures for the IC50 in assay [4] and in assay [5] were 0.3 µM and 2 µM, respectively.

The CC50 is the concentration at which the toxic effect on the cells reaches its halfway point. A high value points to lower toxicity to the cells. What is called IC50 is the concentration needed to halve the response being measured. A low value points to greater potency in that assay.
